Where two headings read alike, the source gives them in different places.
What was measured:
[1] = system: 5′-fluorescein labeled HCV SLIIb; experiment: Reaction kinetics via fluorescence; assay type: biochemical, hepatitis C virus; conditions: pseudo Michaelis-Menten, catalytic efficiency
Procedure, shortened: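 Copper–peptide complexes were formed at 1.1:1 peptide:Cu. Each complex was added to 333 nM 5′-fluorescein-SLIIb with 1 mM ascorbic acid and 1 mM H2O2 in 20 mM HEPES (pH 7.4, 100 mM NaCl) at 25 °C. Fluorescence loss was followed at ex 491/em 518 nm and converted to RNA concentration by a calibration curve. Initial velocities were plotted against catalyst concentration and fit to Michaelis–Menten to give KM and kcat. Values are the mean of ≥3 trials.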

[2] = system: fluorescein-labelled SLIIb; experiment: Reaction rates monitored by agarose gel electrophoresis; assay type: biochemical, hepatitis C virus; conditions: addition of complex to SLIIb
[3] = system: fluorescein-labeled IRES SLIIb; experiment: Time-dependent MALDI-TOF mass spectrometry of SLIIb cleavage; assay type: biochemical, hepatitis C virus; conditions: for Initial Rate (%Overhang/min), 2′, 3′-cPO4: overhang 2′,3′-cyclic phosphates; for Initial Rate (%Overhang/min), 2′, 3′-cPO4 / Initial Rate (%Overhang/min), 3′-AL / Initial Rate (%Overhang/min), 3′-OH / Initial Rate (%Overhang/min), 3′-PO4 / Initial Rate (%Overhang/min), 3′-PGA / Initial Rate (%Overhang/min), 3′-PG / Initial Rate (%Overhang/min), 5′-AL / Initial Rate (%Overhang/min), 5′-GemDiol / Initial Rate (%Overhang/min), 5′-OH / Initial Rate (%Overhang/min), 5′-PO4 / Initial Rate (%Overhang/min), 5′-PPA: MALDI-TOF time dependence; for Initial Rate (%Overhang/min), 3′-AL: overhang 3′-aldehyde; for Initial Rate (%Overhang/min), 3′-OH: overhang 3′-hydroxyl; for Initial Rate (%Overhang/min), 3′-PO4: overhang 3′-phosphates; for Initial Rate (%Overhang/min), 3′-PGA: overhang 3′-phosphoglycaldehyde; for Initial Rate (%Overhang/min), 3′-PG: overhang 3′-phosphoglycolate; for Initial Rate (%Overhang/min), 5′-AL: overhang 5′-aldehyde; for Initial Rate (%Overhang/min), 5′-GemDiol: overhang 5′-geminal diol; for Initial Rate (%Overhang/min), 5′-OH: overhang 5′-hydroxyl; for Initial Rate (%Overhang/min), 5′-PO4: overhang 5′-phosphate; for Initial Rate (%Overhang/min), 5′-PPA: overhang 5′-phosphopropenal; for Relative Initial Rate (Normalized Intensity/min × 1000), position A6 / Relative Initial Rate (Normalized Intensity/min × 1000), position A15 / Relative Initial Rate (Normalized Intensity/min × 1000), position A19 / Relative Initial Rate (Normalized Intensity/min × 1000), position A27 / Relative Initial Rate (Normalized Intensity/min × 1000), position A30 / Relative Initial Rate (Normalized Intensity/min × 1000), position C10 / Relative Initial Rate (Normalized Intensity/min × 1000), position C33 / Relative Initial Rate (Normalized Intensity/min × 1000), position G5 / Relative Initial Rate (Normalized Intensity/min × 1000), position G9 / Relative Initial Rate (Normalized Intensity/min × 1000), position G11 / Relative Initial Rate (Normalized Intensity/min × 1000), position G28 / Relative Initial Rate (Normalized Intensity/min × 1000), position U12 / Relative Initial Rate (Normalized Intensity/min × 1000), position U14 / Relative Initial Rate (Normalized Intensity/min × 1000), position U25 / Relative Initial Rate (Normalized Intensity/min × 1000), position U26 / Relative Initial Rate (Normalized Intensity/min × 1000), position U29 / Relative Initial Rate (Normalized Intensity/min × 1000), position U31: 10 μM SLIIb, 10 μM copper-peptide
Procedure, shortened: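 Reactions contained 10 μM Fl-SLIIb, 10 μM Cu–peptide, 1 mM ascorbate and 1 mM H2O2, and were sampled at 2–180 min. They were quenched on ice, C18-desalted, and analysed by negative-ion reflectron MALDI-TOF (HPA/ammonium citrate matrix, ≥1000 shots). Peaks with m/z >1500 and S/N >5 were assigned against expected product masses. Products were summed per overhang type and expressed as a fraction at each time point. Initial rate was taken from the linear region (first ~40 min).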

[4] = system: 5′-fluorescein labeled HCV SLIIb; conditions: pseudo Michaelis-Menten, fluorescence, cited from earlier work

Substance	kcat/KM [1] [µM⁻¹ min⁻¹]	Initial Rate (%Overhang/min), 2′, 3′-cPO4 [3] [%Overhang/min]	Initial Rate (%Overhang/min), 3′-AL [3] [%Overhang/min]	Initial Rate (%Overhang/min), 3′-OH [3] [%Overhang/min]	Initial Rate (%Overhang/min), 3′-PO4 [3] [%Overhang/min]	Initial Rate (%Overhang/min), 3′-PGA [3] [%Overhang/min]	Initial Rate (%Overhang/min), 3′-PG [3] [%Overhang/min]	Initial Rate (%Overhang/min), 5′-AL [3] [%Overhang/min]	Initial Rate (%Overhang/min), 5′-GemDiol [3] [%Overhang/min]	Initial Rate (%Overhang/min), 5′-OH [3] [%Overhang/min]	Initial Rate (%Overhang/min), 5′-PO4 [3] [%Overhang/min]	Initial Rate (%Overhang/min), 5′-PPA [3] [%Overhang/min]	Relative Initial Rate (Normalized Intensity/min × 1000), position A6 [3]	Relative Initial Rate (Normalized Intensity/min × 1000), position A15 [3]	Relative Initial Rate (Normalized Intensity/min × 1000), position A19 [3]	Relative Initial Rate (Normalized Intensity/min × 1000), position A27 [3]	Relative Initial Rate (Normalized Intensity/min × 1000), position A30 [3]	Relative Initial Rate (Normalized Intensity/min × 1000), position C10 [3]	Relative Initial Rate (Normalized Intensity/min × 1000), position C33 [3]	Relative Initial Rate (Normalized Intensity/min × 1000), position G5 [3]	further results
GGHKRFK-Cu [11-Cu]	0.022	–	–	–	–	–	–	–	–	–	–	–	–	–	–	–	–	–	–	–	precipitation from solution on addition to SLIIb [2]: significant precipitation
GGHYRFA-Cu [7-Cu]	0.025	0.1 ± 0.1	0.8 ± 0.1	0.4 ± 0.1	0.1 ± 0.1	0.6 ± 0.2	0.2 ± 0.1	1.5 ± 0.5	0.2 ± 0.1	1.1 ± 0.2	0.5 ± 0.2	0.5 ± 0.1	- ^a	- ^a	0.8 ± 0.4 Normalized Intensity/min × 1000	- ^a	1.0 ± 0.4 Normalized Intensity/min × 1000	- ^a	- ^a	- ^a	Relative Initial Rate (Normalized Intensity/min × 1000), position G9 [3]: <1 Normalized Intensity/min × 1000; Relative Initial Rate (Normalized Intensity/min × 1000), position G11 [3]: 1.6 ± 0.7 Normalized Intensity/min × 1000; Relative Initial Rate (Normalized Intensity/min × 1000), position G28 [3]: - ^a; Relative Initial Rate (Normalized Intensity/min × 1000), position U12 [3]: <1 Normalized Intensity/min × 1000; Relative Initial Rate (Normalized Intensity/min × 1000), position U14 [3]: - ^a; Relative Initial Rate (Normalized Intensity/min × 1000), position U25 [3]: <1 Normalized Intensity/min × 1000; Relative Initial Rate (Normalized Intensity/min × 1000), position U26 [3]: <1 Normalized Intensity/min × 1000; Relative Initial Rate (Normalized Intensity/min × 1000), position U29 [3]: 2.9 ± 0.6 Normalized Intensity/min × 1000; Relative Initial Rate (Normalized Intensity/min × 1000), position U31 [3]: - ^a
GGHYRFK-Cu [3-Cu]	0.0014	0.7 ± 0.3	0.8 ± 0.1	1.1 ± 0.5	0.4 ± 0.1	0.3 ± 0.1	0.2 ± 0.1	0.7 ± 0.1	0.3 ± 0.1	2.0 ± 0.6	0.4 ± 0.1	0.3 ± 0.1	- ^a	- ^a	- ^a	- ^a	- ^a	- ^a	- ^a	- ^a	Relative Initial Rate (Normalized Intensity/min × 1000), position G9 [3]: 1.4 ± 0.3 Normalized Intensity/min × 1000; Relative Initial Rate (Normalized Intensity/min × 1000), position G11 [3]: - ^a; Relative Initial Rate (Normalized Intensity/min × 1000), position G28 [3]: 1.0 ± 0.5 Normalized Intensity/min × 1000; Relative Initial Rate (Normalized Intensity/min × 1000), position U12 [3]: 1.2 ± 0.7 Normalized Intensity/min × 1000; Relative Initial Rate (Normalized Intensity/min × 1000), position U14 [3]: 1.2 ± 0.1 Normalized Intensity/min × 1000; Relative Initial Rate (Normalized Intensity/min × 1000), position U25 [3]: - ^a; Relative Initial Rate (Normalized Intensity/min × 1000), position U26 [3]: - ^a; Relative Initial Rate (Normalized Intensity/min × 1000), position U29 [3]: - ^a; Relative Initial Rate (Normalized Intensity/min × 1000), position U31 [3]: - ^a
GGHYrFK-Cu [1-Cu]	–	–	–	–	–	–	–	–	–	–	–	–	–	–	–	–	–	–	–	–	Km ([4]; ref 4b): 0.8 ± 0.1 µM; kcat ([4]; ref 4b): 0.53 ± 0.02 min⁻¹; kcat/KM ([4]; ref 4b): 0.663 µM⁻¹ min⁻¹
GGhyrfk-Cu [2-Cu]	–	–	–	–	–	–	–	–	–	–	–	–	–	–	–	–	–	–	–	–	Km ([4]; ref 4d): 7.9 ± 1.2 µM; kcat ([4]; ref 4d): 0.14 ± 0.01 min⁻¹; kcat/KM ([4]; ref 4d): 0.018 µM⁻¹ min⁻¹

From paper PMC5970367 (Chembiochem : a European journal of chemical biology, 2017)
